In paper PMC4589150 (Nature chemical biology, 2015):
Non-standard residues stand in square brackets, D forms with d. Residues, ends and D or L forms follow the SMILES beside them. No end group written: not given here. pS = N[C@@H](COP(=O)(O)O)C(=O)O

Legend:
[1] = biological target: histone H4 methylated K20 (Homo sapiens) (UniProt P62805); settings: cited from earlier work
fluorescein-SQEY-OH = biological target: T1, fluorescein-SQEY-OH; assay: fluorescence polarisation
T1 sequence (peptide, fluorescein on the N-terminus; free C-terminal carboxylate): SQEY

[2] = biological target: fluorescein-phospho-SQEY-OH; assay: fluorescence polarisation
53BP1-BRCT = 53BP1-BRCT (Homo sapiens, UniProt Q12888); assay: Fluorescence anisotropy competition binding against fluorescein-pSQEY-OH
Procedure, shortened: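 Untagged 53BP1 tandem BRCT (6 μM; GST removed by PreScission, anion-exchange purified) with fluorescein-phospho-SQEY peptide (50 nM) and graded unlabelled competitor peptide. Buffer: 50 mM HEPES pH 7.5, 150 mM NaCl, 1 mM DTT. Anisotropy read after equilibration. IC50 from four-parameter sigmoidal fit. Ki from IC50 using bound/total ligand, receptor and direct-binding Kd.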

MCM2 = assay: CLASPI 'selectivity filter' SILAC proteomics in HeLa lysate; format: binding; settings: probes 5 μM, nocodazole-arrested HeLa lysate, SILAC LC-MS/MS
Procedure, shortened: (§1)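 Heavy (13C615N4-Arg 22 mg/L, 13C615N2-Lys 50 mg/L) or light SILAC-labelled HeLa S3 cells, nocodazole-arrested, lysed by cryogenic grinding. Lysates photo-cross-linked with γH2AX probe 1 or H2AX probe 2 (5 μM), combined, streptavidin-captured (0.5% SDS, 90 min RT), washed, dithionite-eluted. SDS-PAGE, in-gel trypsin digestion, LC-MS/MS on LTQ-Orbitrap, SILAC ratio quantitation. Forward and reverse label-swap runs.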

MDC1 = assay: as above; format: binding; settings: probes 5 μM, nocodazole-arrested HeLa lysate, SILAC LC-MS/MS
Procedure, shortened: as §1

SIRT1 = assay: as above; format: binding; settings: probes 5 μM, nocodazole-arrested HeLa lysate, SILAC LC-MS/MS
Procedure, shortened: as §1

[3] = biological target: GST-53BP1 residues 1702-1972 (BRCT domains fragment) (Homo sapiens, UniProt Q12888); format: binding
Procedure, shortened: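 GST-53BP1 (residues 1702-1972; E. coli-expressed, glutathione-affinity purified, dialysed), 200 nM, with probe 1 or probe 2 (5 μM), or with probe 1 plus γH2AX peptide (100 μM). Incubation 20 min on ice, then 365 nm UV for 15 min on ice. Cross-linking read by streptavidin Western blot. Two independent experiments.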

POLG = assay: CLASPI 'selectivity filter' SILAC proteomics in HeLa lysate; format: binding; settings: probes 5 μM, nocodazole-arrested HeLa lysate, SILAC LC-MS/MS
Procedure, shortened: as §1

53BP1 = assay: as above; format: binding; settings: probes 5 μM, nocodazole-arrested HeLa lysate, SILAC LC-MS/MS
Procedure, shortened: as §1

MDC1-BRCT = biological target: T2, MDC1-BRCT (Homo sapiens, UniProt Q14676); format: binding
T2 sequence (Q14676 1883-2089): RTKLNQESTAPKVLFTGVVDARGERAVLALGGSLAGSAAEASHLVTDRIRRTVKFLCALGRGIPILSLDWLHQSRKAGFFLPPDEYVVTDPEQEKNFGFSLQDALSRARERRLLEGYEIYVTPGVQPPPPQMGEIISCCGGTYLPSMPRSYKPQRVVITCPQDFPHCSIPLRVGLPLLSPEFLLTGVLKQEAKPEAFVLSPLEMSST
Procedure, shortened: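 E. coli-expressed, glutathione-affinity-purified MDC1-BRCT (200 nM) with biotinylated probe 1 (1 μM) and graded γH2AX competitor peptide (Ac-KKATQApSQEY-OH). Incubation 20 min on ice, then 365 nm UV for 15 min on ice. Cross-linked complexes detected by Western blot with streptavidin-based detection. Mean ± s.d., n=3.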

[4] = biological target: 53BP1-BRCT (53BP1 tandem BRCT domains, residues 1702-1972), untagged (human) (UniProt Q12888); assay: fluorescence polarisation
53BP1-BRCT (53BP1 tandem BRCT domains, residues 1702-1972), untagged (human), sequence (Q12888 1702-1972): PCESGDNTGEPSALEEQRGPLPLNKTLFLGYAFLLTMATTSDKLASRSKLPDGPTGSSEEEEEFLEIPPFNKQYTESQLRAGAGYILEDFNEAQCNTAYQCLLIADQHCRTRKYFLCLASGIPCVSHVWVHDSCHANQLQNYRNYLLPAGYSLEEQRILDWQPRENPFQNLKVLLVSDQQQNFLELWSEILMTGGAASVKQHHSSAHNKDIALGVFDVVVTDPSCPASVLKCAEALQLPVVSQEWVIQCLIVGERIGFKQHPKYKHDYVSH

GST-53BP1 residues 1702-1972 (BRCT domains fragment), sequence (Q12888 1702-1972): as above
53BP1-BRCT, sequence (Q12888 1702-1972): as above

53BP1 tandem Tudor (from UniProt Q12888)
Kd [1]: 20 µM

53BP1-BRCT (53BP1 tandem BRCT domains, residues 1702-1972), untagged (from UniProt Q12888 1702-1972) (domain or fragment)
percent of peptide bound at 50 μM 53BP1-BRCT (fluorescein-SQEY-OH): 10%
Kd [2]: 2.7 µM

53BP1-BRCT K1814M (from UniProt Q12888 1702-1972) (domain or fragment)
Kd [2]: > 70 µM

53BP1-BRCT R1811Q (from UniProt Q12888 1702-1972) (domain or fragment)
Kd [2]: 35 µM

NC(=O)CC[C@H](NC(=O)[C@@H](N)COP(=O)(O)O)C(=O)N[C@@H](CCC(=O)O)C(=O)N[C@@H](Cc1ccc(O)cc1)C(N)=O [pSQEY-NH2] (H-[pS]QEY-NH2)
Ki (53BP1-BRCT): 25 ± 0.58 µM

NC(=O)CC[C@H](NC(=O)[C@@H](N)COP(=O)(O)O)C(=O)N[C@@H](CCC(=O)O)C(=O)N[C@@H](Cc1ccc(O)cc1)C(=O)O [pSQEY-OH] (H-[pS]QEY-OH)
Ki (53BP1-BRCT): 7.5 ± 1.1 µM

CC(=O)N[C@@H](Cc1cn(CCc2ccc(O)c(N=Nc3ccc(C(=O)NCCOCCOCCOCCOCCNC(=O)CCCC[C@@H]4SC[C@@H]5NC(=O)N[C@@H]54)cc3)c2)nn1)C(=O)N[C@@H](CCCCN)C(=O)N[C@@H](CCCCN)C(=O)N[C@@H](C)C(=O)N[C@@H](Cc1ccc(C(=O)c2ccccc2)cc1)C(=O)N[C@@H](CCC(N)=O)C(=O)N[C@@H](C)C(=O)N[C@@H](COP(=O)(O)O)C(=O)N[C@@H](CCC(N)=O)C(=O)N[C@@H](CCC(=O)O)C(=O)N[C@@H](Cc1ccc(O)cc1)C(=O)O [probe 1]
enrichment ratio of MCM2, probe 1 relative to probe 2 (MCM2): 2.5–3.5
enrichment ratio of MDC1, probe 1 relative to probe 2 (MDC1): 3.9
enrichment ratio of SIRT1, probe 1 relative to probe 2 (SIRT1): 2.5–3.5
photo-cross-linking to BRCT domains fragment (in words) ([3]; probe 5 μM, streptavidin Western blot, representative of 2 experiments): robust cross-linking
enrichment ratio of POLG, probe 1 relative to probe 2 (POLG): 2.5–3.5
enrichment ratio of 53BP1, probe 1 relative to probe 2 (53BP1): 4.9

CC(=O)N[C@@H](CCCCN)C(=O)N[C@@H](CCCCN)C(=O)N[C@@H](C)C(=O)N[C@H](C(=O)N[C@@H](CCC(N)=O)C(=O)N[C@@H](C)C(=O)N[C@@H](COP(=O)(O)O)C(=O)N[C@@H](CCC(N)=O)C(=O)N[C@@H](CCC(=O)O)C(=O)N[C@@H](Cc1ccc(O)cc1)C(=O)O)[C@@H](C)O [γH2AX peptide, Ac-KKATQApSQEY-OH, reference compound] (Ac-KKATQA[pS]QEY-OH)
IC50 (MDC1-BRCT): 4.4 ± 1.6 µM
Kd [3]: < 100 µM

B1: phospho-SPTF-OH (peptide)
peptide: [pS]PTF-OH
Ki [4]: 46 µM

B2: phospho-SQEY-NH2 (peptide)
peptide: [pS]QEY-NH2
Ki [4]: 25 µM

B3: unlabeled phospho-SQEY-OH tetrapeptide (peptide)
peptide: [pS]QEY-OH
Ki [4]: 7.5 µM
